≈ marks a conversion by molar mass, not a printed value.
Assays:
[1] = Metabolic stability in NADPH-fortified human liver microsomes assessed as parent compound remaining at 10 uM after 30 mins by HPLC/UV/MS analysis; format: ADME, Microsome; conditions: read-out: Stability
How it was run: (§1)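 Pooled rat or human liver microsomes 1 mg/mL, 10 μM substrate, 100 mM potassium phosphate pH 7.4, 37 °C, started with NADPH-regenerating system (1.3 mM NADP+, 3.3 mM glucose-6-phosphate, 3.3 mM MgCl2, 0.5 U/mL G6PDH); GSH 5 mM in trapping runs. Sampled 0 and 30 min, acetonitrile quench; abundance as UV peak area (330–340 nm) fraction of all drug-related components by HPLC/UV/MS.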

[2] = Metabolic stability in rat liver microsomes assessed as compound remaining at 3 uM after 10 mins by HPLC/UV/MS analysis; format: ADME, Microsome; conditions: read-out: Stability
How it was run: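 Pooled human or rat liver microsomes (1 mg/mL protein) with 3 μM compound and 1.3 mM NADPH in 100 mM sodium phosphate pH 7.4 at 37 °C; final 0.015% DMSO, 0.985% acetonitrile; stopped at 0 and 10 min, percent remaining by LC/MS/MS.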

[3] = target: T1, Corticotropin-releasing factor receptor 1 (Rattus norvegicus, UniProt P35353); experiment: Displacement of [125I]Tyr-o-CRF from CRF1 receptor in rat frontal cortex homogenate by binding titration assay; format: tissue-based
T1 sequence (P35353 whole entry): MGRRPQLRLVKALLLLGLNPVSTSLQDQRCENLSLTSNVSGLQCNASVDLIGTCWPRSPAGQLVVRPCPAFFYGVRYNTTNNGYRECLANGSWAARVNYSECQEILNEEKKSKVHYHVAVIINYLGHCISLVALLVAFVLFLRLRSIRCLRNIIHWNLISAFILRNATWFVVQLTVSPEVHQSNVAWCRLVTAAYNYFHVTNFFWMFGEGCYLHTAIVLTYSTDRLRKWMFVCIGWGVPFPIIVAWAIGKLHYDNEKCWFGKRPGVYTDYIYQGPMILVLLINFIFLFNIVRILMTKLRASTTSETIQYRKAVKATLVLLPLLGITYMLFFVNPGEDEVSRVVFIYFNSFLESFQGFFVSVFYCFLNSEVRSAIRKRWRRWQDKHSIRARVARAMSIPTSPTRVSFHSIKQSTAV

[4] = AUC in Sprague-Dawley rat at 10 mg/kg, po dosed as aqueous suspension of Labrafil M 1944CS/DMAC/polysorbate 80, 85:10:5 (v/v) after 0.25 to 24 hrs by LC/MS/MS analysis; format: ADME, organism-based; parameters: time 0.25-24 hr, dose 10 mg/kg, route oral; conditions: plasma
[5] = Cmax in Sprague-Dawley rat at 10 mg/kg, po dosed as aqueous suspension of 1% polysorbate 80 in 0.5% methylcellulose after 2 to 4 hrs by LC/MS/MS analysis; format: ADME, organism-based; parameters: dose 10 mg/kg, route oral; conditions: in vivo
[6] = Fraction unbound in human serum after 3 to 7 hrs by equilibrium dialysis; format: ADME, cell-free
How it was run: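 Human serum spiked with compound, equilibrium-dialysed against isotonic phosphate buffer for 3 or 7 h (depending on system) at 37 °C; both sides measured by LC/MS/MS, unbound fraction as buffer/serum concentration ratio.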

[7] = Metabolic stability in NADPH-fortified rat liver microsomes assessed as parent compound remaining at 10 uM after 30 mins by HPLC/UV/MS analysis; format: ADME, Microsome; conditions: read-out: Stability; how it was run: as §1
[8] = Volume of distribution at steady state in Sprague-Dawley rat at 2 mg/kg, iv after 0.17 to 24 hrs by LC/MS/MS analysis; format: ADME, organism-based; parameters: dose 2 mg/kg, route intravenous; conditions: in vivo, read-out: Vdss
How it was run: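 Sprague–Dawley rats (n = 3) dosed 2 mg/kg iv in PEG:ethanol 90:10 (v/v) at 1 mL/kg. Plasma stored at –20 °C and quantified by LC/MS/MS after acetonitrile precipitation with internal standard.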

[9] = Cmax in Sprague-Dawley rat at 10 mg/kg, po dosed as aqueous suspension of Labrafil M 1944CS/DMAC/polysorbate 80, 85:10:5 (v/v) after 2 to 4 hrs by LC/MS/MS analysis; format: ADME, organism-based; parameters: dose 10 mg/kg, route oral; conditions: in vivo
[10] = Oral bioavailability in Sprague-Dawley rat at 10 mg/kg dosed as aqueous suspension of Labrafil M 1944CS/DMAC/polysorbate 80, 85:10:5 (v/v) after 0.25 to 24 hrs by LC/MS/MS analysis; format: ADME, organism-based; conditions: in vivo
[11] = Clearance in Sprague-Dawley rat at 2 mg/kg, iv after 0.17 to 24 hrs by LC/MS/MS analysis; format: ADME, organism-based; parameters: dose 2 mg/kg, route intravenous; conditions: in vivo
Liver microsomes [12] = experiment: Metabolic stability in NADPH-fortified rat liver microsomes assessed as GSH adduct formation at 10 uM after 30 mins by HPLC/UV/MS analysis; format: ADME, Microsome; conditions: 0.5 h; how it was run: as §1
[13] = Oral bioavailability in Sprague-Dawley rat at 10 mg/kg dosed as aqueous suspension of 1% polysorbate 80 in 0.5% methylcellulose after 0.25 to 24 hrs by LC/MS/MS analysis; format: ADME, organism-based; conditions: in vivo
Liver microsomes [14] = experiment: Metabolic stability in NADPH-fortified rat liver microsomes assessed as pyrazinone oxidation metabolite formation at 10 uM after 30 mins by HPLC/UV/MS analysis; format: ADME, Microsome; conditions: 0.5 h; how it was run: as §1
[15] = Half life in Sprague-Dawley rat at 2 mg/kg, iv by LC/MS/MS analysis; format: ADME, organism-based; parameters: dose 2 mg/kg, route intravenous; conditions: in vivo
[16] = AUC in Sprague-Dawley rat at 10 mg/kg, po dosed as aqueous suspension of 1% polysorbate 80 in 0.5% methylcellulose after 0.25 to 24 hrs by LC/MS/MS analysis; format: ADME, organism-based; parameters: time upper 24 hr, time lower 0.25 hr, dose 10 mg/kg, route oral; conditions: in vivo
Liver microsomes [17] = experiment: Metabolic stability in NADPH-fortified human liver microsomes assessed as GSH adduct formation at 10 uM after 30 mins by HPLC/UV/MS analysis; format: ADME, Microsome; conditions: 0.5 h; how it was run: as §1
[18] = Metabolic stability in human liver microsomes assessed as compound remaining at 3 uM after 10 mins by HPLC/UV/MS analysis; format: ADME, Microsome; conditions: read-out: Stability
Liver microsomes [19] = experiment: Metabolic stability in NADPH-fortified human liver microsomes assessed as pyrazinone oxidation metabolite formation at 10 uM after 30 mins by HPLC/UV/MS analysis; format: ADME, Microsome; conditions: 0.5 h; how it was run: as §1
[20] = Octanol-water partition coefficient, log D at pH 7.4; format: physicochemical
How it was run: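 Partitioning between octanol and water at pH 7.4.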

[21] = Dissociation constant, pKa by spectrophotometric titration method; format: physicochemical
How it was run: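 Spectrophotometric titration over pH 2–11 in varying acetonitrile/water mixtures, extrapolated to 0% cosolvent.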

[22] = Aqueous solubility at pH 1; format: physicochemical
[23] = Aqueous solubility at pH 6.5; format: physicochemical

Structure (SMILES): Cc1cc(Nc2nc(C#N)cn([C@H](C)C3CC3)c2=O)c(C)nc1OC(F)F
- remaining at 0.5 h, 10 µM [1]: 88%
- remaining at 10 min, 3 µM [2]: 89%
- IC50 [3]: 820 pM
- AUC [4]: 9.9 µM·h
- Cmax [5]: 560 nM
- fraction unbound [6]: 0.016
- remaining at 0.5 h, 10 µM [7]: 80%
- Vd [8]: 11 L/kg
- Cmax [9]: 1400 nM
- bioavailability [10]: 82%
- clearance [11]: 36 mL/min/kg
- Activity (Liver microsomes [12]): 8%
- bioavailability [13]: 38%
- Activity (Liver microsomes [14]): < 1%
- half-life [15]: 7.2 h
- AUC [16]: 4.6 µM·h
- Activity (Liver microsomes [17]): 7%
- remaining at 10 min, 3 µM [18]: 100%
- Activity (Liver microsomes [19]): < 1%

Structure (SMILES): COc1nc(C)c(Nc2nc(C#N)cn([C@H](C)C3CC3)c2=O)cc1C
- remaining at 10 min, 3 µM [2]: 72%
- IC50 [3]: 10000 pM
- remaining at 10 min, 3 µM [18]: 99%

Structure (SMILES): CC[C@H](C1CC1)n1cc(Cl)nc(Nc2cc(C)c(OC(F)F)nc2C)c1=O
- remaining at 10 min, 3 µM [2]: 56%
- IC50 [3]: 210 pM
- remaining at 10 min, 3 µM [18]: 100%

Structure (SMILES): Cc1cc(Nc2nc(Cl)cn([C@H](C)C3CC3)c2=O)c(C)nc1OC(F)F
- remaining at 10 min, 3 µM [2]: 86%
- IC50 [3]: 300 pM
- remaining at 10 min, 3 µM [18]: 100%

Structure (SMILES): C[C@@H](C1CC1)n1cc(Cl)nc(Nc2c(Cl)cc(OC(F)F)cc2Cl)c1=O
- remaining at 0.5 h, 10 µM [1]: 85%
- remaining at 0.5 h, 10 µM [7]: 74%
- Activity (Liver microsomes [12]): 5%
- Activity (Liver microsomes [14]): 20%
- Activity (Liver microsomes [17]): 2%
- Activity (Liver microsomes [19]): 12%

Structure (SMILES): COC[C@@H](C1CC1)n1cc(Cl)nc(Nc2cc(C)c(OC(F)F)nc2C)c1=O
- remaining at 10 min, 3 µM [2]: 46%
- IC50 [3]: 500 pM
- AUC [4]: 4.7 µM·h
- fraction unbound [6]: 0.008
- Vd [8]: 42 L/kg
- Cmax [9]: 440 nM
- bioavailability [10]: 48%
- clearance [11]: 31 mL/min/kg
- half-life [15]: 16 h
- remaining at 10 min, 3 µM [18]: 84%

Structure (SMILES): COC[C@H](C1CC1)n1cc(Cl)nc(Nc2cc(C)c(OC(F)F)nc2C)c1=O
- remaining at 0.5 h, 10 µM [1]: 75%
- remaining at 10 min, 3 µM [2]: 69%
- IC50 [3]: 240 pM
- AUC [4]: 9 µM·h
- Cmax [5]: 770 nM
- fraction unbound [6]: 0.008
- remaining at 0.5 h, 10 µM [7]: 42%
- Vd [8]: 15 L/kg
- Cmax [9]: 1300 nM
- bioavailability [10]: 86%
- clearance [11]: 36 mL/min/kg
- Activity (Liver microsomes [12]): 3%
- bioavailability [13]: 66%
- Activity (Liver microsomes [14]): 1%
- half-life [15]: 9.2 h
- AUC [16]: 7 µM·h
- Activity (Liver microsomes [17]): 5%
- Activity (Liver microsomes [19]): 1%

Structure (SMILES): COc1nc(C)c(Nc2nc(Cl)cn([C@H](C)C3CC3)c2=O)cc1C
- remaining at 10 min, 3 µM [2]: 55%
- IC50 [3]: 1500 pM
- remaining at 10 min, 3 µM [18]: 77%

Structure (SMILES): CC[C@H](C1CC1)n1cc(C#N)nc(Nc2cc(C)c(OC)nc2C)c1=O
- remaining at 10 min, 3 µM [2]: 38%
- IC50 [3]: 1700 pM
- logD [20]: 4.1
- AUC [4]: 3 µM·h
- Cmax [5]: 50 nM
- fraction unbound [6]: 0.019
- pKa [21]: < 2
- Vd [8]: 11 L/kg
- Cmax [9]: 590 nM
- bioavailability [10]: 33%
- clearance [11]: 53 mL/min/kg
- solubility [22]: 23 µg/mL (≈ 65.1 µM)
- bioavailability [13]: 3%
- half-life [15]: 9 h
- AUC [16]: 0.24 µM·h
- solubility [23]: 1 µg/mL (≈ 2.83 µM)
- remaining at 10 min, 3 µM [18]: 81%
